{
  "source": "ChEMBL document CHEMBL2086359",
  "about": "“Tormentic acid derivatives: synthesis and apoptotic activity” (Eur J Med Chem, 2012)",
  "key": {"[1]": {"assay": "Cytotoxicity against human A253 cells after 96 hrs by SRB assay", "assay_type": "functional, cell-based", "procedure,_shortened": "(§1)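 Monolayer cultures kept in RPMI 1640 with 10% heat-inactivated FBS and penicillin/streptomycin at 37 °C, 5% CO2. Exponentially growing cells were seeded and treated 24 h later with serial dilutions (0–30 µM) for 96 h, with DMSO or DMF at most 0.5% final. Cells were fixed with 10% TCA at 4 °C and stained with 0.4% SRB for about 30 min. Plates were washed with 1% acetic acid and the dye dissolved in 10 mM Tris base. Absorbance was read at 570 nm and survival taken relative to untreated controls. IC50 was estimated from dose–response curves, averaged from at least 5 independent experiments.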"}, "[2]": {"system": "8505C", "assay": "Induction of apoptosis in human 8505C cells after 24 to 48 hrs by DNA laddering assay", "assay_type": "functional, cell-based", "procedure,_shortened": "(§2)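 About 1×10^6 cells were grown in 25 cm2 flasks to 80% and exposed to compound-loaded medium for 24–48 h, with blank medium as control. Cells were collected from the supernatant (300 g, 4 °C), washed in PBS and lysed. Lysates were digested with RNase for 2 h at 37 °C, then with proteinase K for 12 h at 50 °C. DNA was run on agarose gel electrophoresis ([…], 2 h).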"}, "[3]": {"system": "A2780", "assay": "Cytotoxicity against human A2780 cells after 96 hrs by SRB assay", "assay_type": "functional, cell-based", "procedure,_shortened": "as §1"}, "[4]": {"system": "8505C", "assay": "Induction of apoptosis in human 8505C cells migration of phosphatidylserine from inner to outer cell membrane at 3.5 uM after 6 hrs by Annexin V-FITC/PI based FACS analysis", "assay_type": "functional"}, "[5]": {"system": "518A2", "assay": "Induction of apoptosis in human 518A2 cells after 24 to 48 hrs by DNA laddering assay", "assay_type": "functional, cell-based", "procedure,_shortened": "as §2"}, "[6]": {"assay": "Cytotoxicity against human 518A2 cells after 96 hrs by SRB assay", "assay_type": "functional, cell-based", "procedure,_shortened": "as §1"}, "[7]": {"system": "8505C", "assay": "Cytotoxicity against human 8505C cells after 96 hrs by SRB assay", "assay_type": "functional, cell-based", "procedure,_shortened": "as §1"}, "[8]": {"assay": "Cytotoxicity against human WW030272 cells after 96 hrs by SRB assay", "assay_type": "cell-based", "procedure,_shortened": "as §1"}, "[9]": {"system": "MCF7", "assay": "Cytotoxicity against human MCF7 cells after 96 hrs by SRB assay", "assay_type": "functional, cell-based", "procedure,_shortened": "as §1"}, "[10]": {"system": "NIH3T3", "assay": "Cytotoxicity against mouse NIH/3T3 cells after 96 hrs by SRB assay", "assay_type": "cell-based", "procedure,_shortened": "as §1"}, "[11]": {"system": "8505C", "assay": "Induction of apoptosis in human 8505C cells assessed as induction of cell death after 24 to 48 hrs by AO/PI exclusion dye assay", "assay_type": "functional, cell-based", "procedure,_shortened": "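About 1×10^6 cells were grown in 25 cm2 flasks to 80% and given compound-loaded medium for 24–48 h, with blank medium as control. Cells were recovered from the supernatant (300 g, 4 °C), washed and resuspended in PBS. They were mixed 1:1 with AO/PI solution and viewed by fluorescence microscopy: green cells were scored as apoptotic, red as necrotic.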"}, "[12]": {"system": "DLD-1", "assay": "Cytotoxicity against human DLD1 cells after 96 hrs by SRB assay", "assay_type": "functional, cell-based", "procedure,_shortened": "as §1"}, "[13]": {"system": "A549", "assay": "Cytotoxicity against human A549 cells after 96 hrs by SRB assay", "assay_type": "functional, cell-based", "procedure,_shortened": "as §1"}, "[14]": {"system": "8505C", "assay": "Induction of apoptosis in human 8505C cells assessed as blebbing of nuclear membrane at 30 uM after 24 hrs by acridine orange based fluorescence microscopy analysis", "assay_type": "functional, cell-based", "procedure,_shortened": "(§3)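 They were treated with 30 µM compound, and the next day washed with PBS and stained with acridine orange. Living cells were inspected by fluorescence microscopy for chromatin condensation and nuclear membrane blebbing.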"}, "[15]": {"system": "518A2", "assay": "Induction of apoptosis in human 518A2 cells assessed as condensation of chromatin at 30 uM after 24 hrs by acridine orange based fluorescence microscopy analysis", "assay_type": "functional, cell-based", "procedure,_shortened": "as §3"}, "[16]": {"system": "8505C", "assay": "Induction of apoptosis in human 8505C cells assessed as condensation of chromatin at 30 uM after 24 hrs by acridine orange based fluorescence microscopy analysis", "assay_type": "functional, cell-based", "procedure,_shortened": "as §3"}, "[17]": {"system": "518A2", "assay": "Induction of apoptosis in human 518A2 cells assessed as blebbing of nuclear membrane at 30 uM after 24 hrs by acridine orange based fluorescence microscopy analysis", "assay_type": "functional, cell-based", "procedure,_shortened": "as §3"}, "[18]": {"system": "8505C", "assay": "Induction of apoptosis in human 8505C cells assessed as migration of phosphatidylserine from inner to outer cell membrane at 30 uM after 6 hrs by Annexin V-FITC/PI based FACS analysis", "assay_type": "functional"}},
  "note": "Calls of active or inactive are those of the source. The calls are words filed in the database; no cut-off is given here.",
  "data": [
    {"smiles": "COC(=O)[C@]12CC[C@@H](C)[C@@](C)(O)[C@H]1C1=CC[C@@H]3[C@@]4(C)C[C@@H](OC(=O)CCl)[C@H](OC(=O)CCl)C(C)(C)[C@@H]4CC[C@@]3(C)[C@]1(C)CC2", "values": [
      {"measurement": "IC50", "setting": "[1]", "result": 1.6, "unit": "µmol"},
      {"measurement": "Activity", "setting": "[2]", "result": "Active"},
      {"measurement": "IC50", "setting": "[3]", "result": 0.8, "unit": "µmol"},
      {"measurement": "Activity", "setting": "[4]", "result": "Active"},
      {"measurement": "Activity", "setting": "[5]", "result": "Active"},
      {"measurement": "IC50", "setting": "[6]", "result": 1.1, "unit": "µmol"},
      {"measurement": "IC50", "setting": "[7]", "result": 1.6, "unit": "µmol"},
      {"measurement": "IC50", "setting": "[8]", "result": 3.4, "unit": "µmol"},
      {"measurement": "IC50", "setting": "[9]", "result": 1.5, "unit": "µmol"},
      {"measurement": "IC50", "setting": "[10]", "result": 1.1, "unit": "µmol"},
      {"measurement": "Activity", "setting": "[11]", "result": "Active"},
      {"measurement": "IC50", "setting": "[12]", "result": 2.2, "unit": "µmol"},
      {"measurement": "IC50", "setting": "[13]", "result": 1.2, "unit": "µmol"}
    ]},
    {"smiles": "COC(=O)[C@]12CC[C@@H](C)[C@@](C)(O)[C@H]1C1=CC[C@@H]3[C@@]4(C)C[C@@H](O)[C@H](O)C(C)(C)[C@@H]4CC[C@@]3(C)[C@]1(C)CC2", "note": "[TORMENTIC ACID METHYL ESTER]", "values": [
      {"measurement": "IC50", "setting": "[1]", "result": 17, "unit": "µmol"},
      {"measurement": "Activity", "setting": "[2]", "result": "Active"},
      {"measurement": "IC50", "setting": "[3]", "result": 23.9, "unit": "µmol"},
      {"measurement": "Activity", "setting": "[5]", "result": "Active"},
      {"measurement": "IC50", "setting": "[6]", "result": 31.3, "unit": "µmol"},
      {"measurement": "IC50", "setting": "[7]", "result": 42, "unit": "µmol"},
      {"measurement": "Activity", "setting": "[14]", "result": "Active"},
      {"measurement": "IC50", "setting": "[8]", "result": 47.5, "unit": "µmol"},
      {"measurement": "IC50", "setting": "[9]", "result": 31.3, "unit": "µmol"},
      {"measurement": "IC50", "setting": "[10]", "result": 15.6, "unit": "µmol"},
      {"measurement": "Activity", "setting": "[11]", "result": "Active"},
      {"measurement": "Activity", "setting": "[15]", "result": "Active"},
      {"measurement": "IC50", "setting": "[12]", "result": 37.4, "unit": "µmol"},
      {"measurement": "Activity", "setting": "[16]", "result": "Active"},
      {"measurement": "Activity", "setting": "[17]", "result": "Active"}
    ]},
    {"smiles": "C[C@@H]1CC[C@]2(C(=O)O)CC[C@]3(C)C(=CC[C@@H]4[C@@]5(C)C[C@@H](O)[C@H](O)C(C)(C)[C@@H]5CC[C@]43C)[C@@H]2[C@]1(C)O", "note": "[TOMENTIC ACID]", "values": [
      {"measurement": "IC50", "setting": "[1]", "result": "> 30", "unit": "µmol"},
      {"measurement": "Activity", "setting": "[2]", "result": "Active"},
      {"measurement": "IC50", "setting": "[3]", "result": "> 30", "unit": "µmol"},
      {"measurement": "Activity", "setting": "[5]", "result": "Active"},
      {"measurement": "IC50", "setting": "[6]", "result": "> 30", "unit": "µmol"},
      {"measurement": "Activity", "setting": "[18]", "result": "Active"},
      {"measurement": "IC50", "setting": "[7]", "result": 23.4, "unit": "µmol"},
      {"measurement": "IC50", "setting": "[8]", "result": 47.7, "unit": "µmol"},
      {"measurement": "IC50", "setting": "[9]", "result": 32.3, "unit": "µmol"},
      {"measurement": "IC50", "setting": "[10]", "result": "> 30", "unit": "µmol"},
      {"measurement": "Activity", "setting": "[11]", "result": "Active"},
      {"measurement": "IC50", "setting": "[12]", "result": 31, "unit": "µmol"},
      {"measurement": "IC50", "setting": "[13]", "result": 31, "unit": "µmol"}
    ]}
  ]
}
